Bioassay records (PubChem)
NadD inh: inhibitors of Staphylococcus aureus NadD | purified NadD enzyme, colorimetric absorbance read-out | AID 602399 | hit rate 0.78% among 360,000 | inhibition, % at 20 µM; in the data active = inhibition above about 26%
Xi reactivation: reactivates the inactive X chromosome in mouse fibroblasts. AID 743238. XiGFP mouse fibroblasts, % GFP-positive cells imaging, 3 d; cells co-treated with 5-aza-dC sensitizer; scaled so ellipticine positive control = 100%. activation, % at 7.58 µM. hit rate 0.055% among 360,000;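 active = mean normalized replicate activation at least 10% and every replicate at or above 10%; inconclusive = only one of the two criteria met; inactive = mean below 10% and not all replicates reach 10%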;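 note: 0% = median of on-plate neutral control wells and 100% = ellipticine 6 µM median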
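Material: XiGFP fibroblasts, SV40-immortalized. Buffer or medium: DMEM plus 5-aza-dC sensitizer. Compound: single concentration per compound, delivered by pin transfer. Times: 3 days compound exposure. Controls: ellipticine 6 µM.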
Rin1-Abl PPI inh: human Rin1-Abl interaction inhibition; P00519+Q13671; TR-FRET Rin1/Abl binding, biochemical; inhibition, % at 7.35 µM; hit rate 0.4% among 360,000; AID 588664; in the data active = inhibition above about 5%, passing the limit was not always enough
ABHD5 PLIN5 PPI: ABHD5-PLIN5 protein interaction inhibition; Q00G26+Q8WTS1; Split G. princeps luciferase complementation, luminescence, 4 h; inhibition, % at 4 µM; hit rate 0.78% among 360,000; AID 602281;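 active = inhibition above the mean inhibition across every tested compound plus 3 SD, cut at about 22% in these data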;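 note: 0% = DMSO only wells and the 100% control is not disclosed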
Rpn11 block: blocks the human proteasome subunit Rpn11; hit rate 0.59% among 360,000; inhibition, % at 20 µM; human 26S proteasome, Ub4-pepOG fluorescence polarization; 20S core pre-blocked with epoxomicin; O00487;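 active = inhibition at 20 µM, scaled to each plate's controls, above about 33%, limit read from the data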
ABHD5 PLIN5 conf: ABHD5-PLIN5 interaction inhibition, confirmed | shares compounds with ABHD5 PLIN5 PPI | biochemical ABHD5-PLIN5 interaction, luminescence | inhibition, % at 4 µM | hit rate 67% among 2,200; in the data active = inhibition above about 23%;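 note: 0% = DMSO vehicle wells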
HNF4 counter: HNF4 split-luciferase signal hit, counter-screen | hit rate 77% among 2,200 | shares compounds with ABHD5 PLIN5 PPI | inhibition, % at 4 µM | AID 651674 | HNF4 dimerization, luminescence, biochemical;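 active = mean inhibition across replicate wells exceeding the computed hit threshold, cut at about 13% in these data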;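 note: light from luciferase halves that rejoin when HNF4 fusion proteins dimerize; 0% = DMSO only wells and the 100% control is not given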
* hit, by the source's call; ? = inconclusive; nt = not tested or not shown. Rows were chosen to be rich in hits. Some 1.9% of all compounds tested hit in one or more screens of this group.

SMILES	NadD inh	Xi reactivation	Rin1-Abl PPI inh	ABHD5 PLIN5 PPI	Rpn11 block	ABHD5 PLIN5 conf	HNF4 counter
CC1CCCN(S(=O)(=O)c2ccc(NC(=O)C3CCN(C(=O)c4ccco4)CC3)cc2)C1 (stereo unspecified)	2.1	0.0	1.7	24.1*	5.4	4.3	0.4
COC(=O)C1=C(C)N(Cc2ccco2)C(=O)/C1=C\c1ccc([N+](=O)[O-])cc1	1.5	-0.1	1.3	69.7*	15.1	98.4*	95.2*
C[C@@H]1CN([C@H](C)CO)C(=O)c2cc(NC(=O)Cc3ccccc3)ccc2O[C@@H](C)CCCCO[C@H]1CN(C)C(=O)Nc1cccc2ccccc12	nt	-0.1	nt	nt	nt	nt	nt
Cc1c(NC(=O)C(C)C)cccc1-c1nc2ncccc2o1	-2.5	0.1	-4.9	-5.5	0.8	nt	nt
C#CCOCCOCCOCCNc1nc(N2CCN(C(=O)CCCCCCCCCCNC(=O)[C@H](CCCCN)n3cc(CCO)nn3)CC2)nc(N2CCN(C(=O)CCCCCCCCCCNC(=O)[C@@H]([C@H](C)O)n3cc(C)nn3)CC2)n1	15.9	nt	9.6*	45.0*	7.4	28.8*	13.4*
COc1ccc2[nH]c(O)c(N=NC(=O)c3ccc(NS(=O)(=O)c4cccs4)cc3)c2c1	26.7	0.1	0.0	-4.2	-5.9	nt	nt
C#CCOCCOCCOCCNc1nc(N2CCN(C(=O)CCCCCCCCCCNC(=O)[C@H](CCC(=O)O)n3cc(CCCCCN)nn3)CC2)nc(N2CCN(C(=O)CCCCCCCCCCNC(=O)[C@@H]([C@H](C)O)n3cc(C)nn3)CC2)n1	-3.1	nt	7.1	27.1*	-3.4	7.1	0.7
O=c1[nH]c(/C=C/c2ccccc2F)nc2ccccc12	-0.3	0.1	-0.1	0.1	26.1	nt	nt
CN(C)CCNC(=O)/C(=C/c1ccc(-c2ccc(Cl)cc2Cl)o1)NC(=O)c1ccccc1	-12.5	-0.1	-2.3	35.2*	15.3	7.0	12.1
N#Cc1ccc(C(C(=O)Nc2ccc3c(c2)OCCO3)n2c(=O)c(-c3ccco3)nc3ccccc32)cc1 (stereo unspecified)	nt	0.3	nt	31.1*	nt	32.2*	7.7
CC1(C)Cc2c(c(N3CCCC3)nc3sc4c(N5CCN(CCO)CC5)ncnc4c23)CO1	-1.9	nt	7.5	7.3	20.3	nt	nt
CCC(C)NCCOCCOc1ccc(Cl)c2ccccc12 (stereo unspecified)	-3.3	-0.1	-8.2	29.7*	10.8	14.9	1.5
O=[N+]([O-])/C=C\c1ccc(N2CCOCC2)cc1	-6.7	0.2	-2.1	64.6*	-2.5	87.7*	89.3*
C=CCC(Nc1ccccc1)C12C=CC(O1)C(C(=O)OC)=C2C(=O)OC (stereo unspecified)	-2.3	nt	-1.7	26.2*	6.0	85.6*	89.5*
COc1cc(/C=C/C(=O)c2ccc3c(c2)OCCO3)cc(Br)c1OCC(=O)N(C)C	-4.2	?	-3.4	39.8*	21.1	73.6*	72.8*
COc1ccc2c3c([nH]c2c1)[C@@H](CO)N(Cc1ccccc1OC)CC31CN(C)C1	nt	0.3	nt	nt	nt	nt	nt
COc1ccc(-c2nc(CN3CCN(c4cc(C)nc(C)c4)CC3)c(C)o2)c2ccccc12	-0.7	0.2	-5.1	25.3*	-7.3	11.9	0.7
COc1ccc(NCc2nc3ccccc3n2CCOc2ccccc2)cc1	4.1	nt	-3.8	29.3*	6.9	6.4	1.6
CCOc1ccc(N)c(SSc2cc(OCC)ccc2N)c1	2.1	0.1	0.3	72.8*	18.3	81.5*	96.6*
CN(C)c1ccc(-n2cccc2/C=C/[N+](=O)[O-])cc1	-1.9	0.8	0.5	52.3*	-2.2	81.6*	71.4*
O=C1S/C(=C\C=C\c2ccco2)C(=O)N1c1ccc(O)cc1	7.7	0.4	-1.6	49.2*	-1.4	33.1*	49.2*
O=C(/C=C/c1ccncc1)c1ccc2c(c1)OCCO2	-5.0	0.0	3.7	59.5*	-7.0	77.7*	74.2*
CCOC(=O)c1c(-c2ccc(C)o2)csc1NC(=O)CSc1nnnn1-c1ccccc1	13.6	nt	-1.6	40.3*	7.7	23.3*	62.5*
Cn1c(O)c(N=NC(=S)Nc2ccccc2F)c2cc(S(=O)(=O)N3CCOCC3)ccc21	20.2	0.0	2.3	-1.5	12.1	nt	nt
C[C@@H]1CCCCO[C@H](CN(C)Cc2ccccc2)[C@H](C)CN([C@H](C)CO)C(=O)c2cc(NC(=O)Cc3ccccc3)ccc2O1	nt	0.1	nt	nt	nt	nt	nt
SMILES	NadD inh	Xi reactivation	Rin1-Abl PPI inh	ABHD5 PLIN5 PPI	Rpn11 block	ABHD5 PLIN5 conf	HNF4 counter
O=S(=O)(c1ccc(Br)cc1Cl)N1CCN(CCO)CC1	-5.5	0.0	-3.3	-2.8	-3.2	nt	nt
CC1(C)CC(=O)C(CS(=O)(=O)c2ccccc2)=C(O)C1	1.5	0.0	-6.8	43.9*	-14.0	50.2*	92.2*
CCOC(=O)c1c(CSC(=N)N)n(-c2ccc(C)cc2)c2cc(Br)c(OC(C)=O)cc12	12.8	nt	1.6	30.9*	-9.1	32.7*	29.7*
C=C(C)[C@H]1CC=C(C)/C(=N/NC(=O)CNc2ccccc2OC)C1	-6.2	nt	-1.4	-10.6	-0.1	nt	nt
COc1ccc2nc3n(c(=O)c2c1)-c1cc2ccccc2cc1C(=O)NC3Cc1ccc(O)cc1 (stereo unspecified)	17.4	0.2	3.3	1.3	4.9	nt	nt
Cc1cc(O)c(C(=O)/C=C/c2ccc(Cl)cc2)c(=O)o1	14.7	0.2	-1.3	2.3	nt	nt	nt
CC(C)CC#Cc1ccc2c(c1)O[C@@H](CN(C)Cc1cccnc1)[C@@H](C)CN([C@@H](C)CO)S2(=O)=O	nt	-0.2	nt	nt	nt	nt	nt
CCOC(=O)CC1OC(=O)c2cc3c(cc21)C(=O)OC3CC(=O)OCC (stereo unspecified)	-1.0	0.2	-0.6	-8.3	-1.2	nt	nt
COc1ccccc1-c1cc(C(F)(F)F)nc(S(=O)(=O)CCCC(=O)Nc2cccnc2Cl)n1	-6.8	0.0	-0.5	31.6*	-6.2	51.0*	68.7*
C[C@@H]1CN([C@@H](C)CO)C(=O)c2cc(C#CCc3ccccc3)cnc2O[C@@H]1CN(C)CC1CC1	nt	0.3	nt	nt	nt	nt	nt
C[C@@H]1CN([C@@H](C)CO)C(=O)CCCn2nncc2CO[C@H]1CN(C)Cc1ccccc1O	nt	-0.1	nt	nt	nt	nt	nt
COc1ccc(C(=O)/C(=C\c2ccco2)N2C=CC=CC2=C(C#N)C#N)cc1	-3.2	nt	0.9	79.8*	-7.7	97.2*	102.4*
O=C1C(=Cc2ccccc2[N+](=O)[O-])Cc2ccccc21	-3.3	-0.1	-1.4	28.1*	-1.3	50.9*	46.3*
Oc1ccccc1C1CC(c2cccs2)=NC(c2cccc(Br)c2)N1 (stereo unspecified)	9.5	0.0	2.7	45.2*	7.8	23.1*	49.2*
CNC(=O)C[C@@H]1CC[C@H]2[C@@H](COC[C@@H](O)CN2Cc2ccc(Cl)c(Cl)c2)O1	nt	0.2	nt	nt	nt	nt	nt
CCCC#Cc1ccc([C@@H]2[C@@H](CO)N3C(=O)CN(C(=O)c4cccnc4)C[C@H]23)cc1	nt	0.0	nt	nt	nt	nt	nt
O=C(/C=C/c1ccnc2ccccc12)c1cccs1	0.9	0.4	2.1	63.0*	1.9	91.7*	91.8*
CN1C(=O)c2cc(NC(=O)C3CCCC3)ccc2OC[C@H]2O[C@@H](CC(=O)NCCc3ccncc3)CC[C@@H]21	nt	0.0	nt	nt	nt	nt	nt
O=C(O)/C=C/C(=O)c1ccc2c(c1)NC(=O)CO2	3.7	0.3	6.5	90.1*	7.3	90.9*	104.8*
